Assay outcomes: PubChem BioAssay, several laboratories
In the library only some 4.9% were active in any assay of this set; here they are far more common.
STAT1 act – STAT1 signaling activation. NIH 3T3 STAT1-luciferase reporter, IFN-gamma, luminescence; 100% = IFN-gamma alone, no compound. activation (% of control), % at 5.5 µM. hit rate 2.6% among 200,000;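 active = activation above the screen-wide mean activation plus 3 SD, cut at about 130% in these data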;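 also: raw ratio to IFN-gamma control signal so 100% means no change and 0% no light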
STAT3 inh – inhibitors of IL-6 induced STAT3 signaling. AID 862. hit rate 0.89% among 190,000. inhibition, % at 5.5 µM. U3A cells, IL-6 STAT3-luciferase reporter, luminescence; host cell line lacks STAT1;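 active = inhibition above the mean inhibition across all screened compounds plus 3 SD, cut at about 44% in these data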;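 also: 0% = DMSO only wells and 100% = 100 µM nifuroxazide control wells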
APP 5'UTR act – activates APP 5'UTR luciferase reporter; SH-SY5Y APP 5'UTR luciferase reporter, luminescence; zero percent = DMSO vehicle wells; activation, % at 2 µM; hit rate 1% among 190,000; AID 1276;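 active = activation above a set limit, based on mean plus 3 SD of controls, cut at about 140% in these data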
STAT3 act – STAT3 signaling activation. U3A cells, IL-6 STAT3-luciferase reporter, luminescence; 100% = signal with IL-6 EC80 alone. activation (% of control), % at 5.6 µM. hit rate 0.91% among 190,000. AID 871;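 active = activation above the screen-wide mean of compound activation plus 3 SD, cut at about 130% in these data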;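 also: 0% = background luminescence of wells with medium and substrate only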
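Material: human STAT1-deficient U3A cells with stable STAT3-luciferase reporter / Probe or stimulus: IL-6 stimulus at 33 ng/mL final / Schedule: 1 h compound pre-exposure, 6 h IL-6 stimulation, 37 °C / Technique: luminescence / Read-out basis: percent of IL-6-only median luminescence / Control set: IL-6-only high control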
NF-kB neuron act – NF-kB expression increase, human neuronal cells; NF-kB reporter expression; active compounds read high; fold change at 12.5 µM; hit rate 1.6% among 190,000; AID 1239; in the data active = fold change above about 3.3
STAT1 blocker – reduces IFN-gamma driven STAT1 reporter signal. NIH 3T3 STAT1-luciferase reporter, luminescence. inhibition, % at 5.5 µM. hit rate 0.35% among 200,000;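 active = inhibition above a set limit, the mean inhibition across all tested compounds plus 3 SD, cut at about 34% in these data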;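 also: 0% = IFN-gamma with DMSO and 100% = IFN-gamma with 300 µM nifuroxazide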
* marks the source's active call; other numbers are inactive results; nt = not tested or not shown.

SMILES | STAT1 act | STAT3 inh | APP 5'UTR act | STAT3 act | NF-kB neuron act | STAT1 blocker
COc1ccc(C(=O)NCC(O)COc2ccc(C(C)(C)C)cc2)cc1[N+](=O)[O-] (configuration not stated) | 99 | -9 | 18 | 105 | 0.95 | 1
Cc1ccc(Nc2nc(N)nc(CC#N)n2)cc1 | 137* | -3 | 43 | 106 | 1.5 | -40
CCOC(=O)c1[nH]c2ccc(OC)cc2c1NC(C)=O | 104 | -2 | 9 | 105 | 1 | -4
O=C(Nc1ccc2c(c1)OCCO2)NC1CCCCC1 | 129* | 21 | 138* | 85 | 5.2* | -32
Cc1ccc(S(=O)(=O)CCC(=O)OCn2nnc3ccccc3c2=O)cc1 | 93 | 7 | 7 | 98 | 1.1 | 5
Cc1c(C(=O)OC2CCCC2C)[nH]c2c1C(=O)CCC2 (configuration not stated) | 110 | 16 | 25 | 87 | 2 | -10
Cc1ccc(C(=O)OCC(=O)c2c[nH]c3ccccc23)cc1 | 126 | -34 | 44 | 133* | 1.8 | -29
CC(=O)c1c(C)[nH]c(C(=O)Nc2ccc(C)c(C)c2)c1C | 138* | 29 | nt | 80 | 3.8* | -41
CCOc1ccc(C(=O)NCCCN2CCOCC2)cc1OCC | 103 | 8 | -4 | 97 | 1.1 | -6
COC(c1ccccc1)c1nnc(CCC(=O)N(C)Cc2cccc(-n3cccn3)c2)o1 (configuration not stated) | 131* | -4 | 39 | 108 | 2.4 | -37
C=CCNc1nc(Nc2ccc(OC)cc2OC)nc(OCC)n1 | 100 | 6 | 10 | 98 | 0.19 | 0
O=C(c1ccccc1)c1nnc(-c2ccccc2F)o1 | 115 | 16 | 90 | 90 | 9.8* | -16
O=C(CSC(=S)N1CCOCC1)Nc1nc(=O)c2ccccc2s1 | 98 | 7 | -12 | 97 | 1.1 | 2
COc1ccc(C(=O)Nc2scc(-c3ccc(Cl)cc3Cl)c2C(N)=O)cc1 | 148* | 10 | 80 | 96 | 1.1 | -53
CCCCOC(=O)Nc1ccc(C(C)C)cc1 | 130* | -11 | 100 | 111 | 2.3 | -41
CC(=O)NS(=O)(=O)c1ccc(NC(=O)C2c3ccccc3Oc3ccccc32)cc1 | 105 | 4 | -2 | 99 | 1.2 | -5
O=C1Nc2ccccc2S/C1=C/Nc1cccc(Cl)c1 | 130* | 13 | 12 | 96 | 2 | -33
S=c1[nH]nc(-c2ccc(Br)cc2)n1Cc1ccccc1 | 106 | 0 | -18 | 105 | 1 | -8
CC(C)(C)c1nnc2sc(SC/C(O)=C(\C#N)c3nc4ccccc4[nH]3)nn2c1=O | 100 | 0 | -6 | 105 | 0.6 | 0
O=C(COC(=O)c1cccs1)c1ccccc1 | 131* | 0 | 55 | 105 | 4.6* | -34
Cc1c(C(=O)/C=C/c2cccs2)oc2ccc(F)cc12 | 98 | -51 | -9 | 151* | 2.6 | 2
CN(c1cccc(NC(=O)c2ccc(C(C)(C)C)cc2)c1)S(C)(=O)=O | 138* | 11 | 91 | 94 | 2 | -44
COc1ccccc1NC(=O)COc1ccc(CO)cc1Cl | 133* | 10 | 66 | 94 | 1.9 | -35
O=C(Nc1ccccc1)N1CCC(c2nc(-c3ccc(S(=O)(=O)N4CCOCC4)cc3)no2)CC1 | 95 | 23 | -8 | 85 | 0.83 | 5
O=C(OCC(=O)c1c[nH]c2ccccc12)c1ccc([N+](=O)[O-])s1 | 87 | -34 | 2 | 135* | nt | 13
SMILES | STAT1 act | STAT3 inh | APP 5'UTR act | STAT3 act | NF-kB neuron act | STAT1 blocker
Cc1nc(N)sc1-c1csc(Nc2ncccn2)n1 | 125 | 14 | 177* | 91 | 2.5 | -28
c1ccc(Cn2c(SCc3nc4ccccc4s3)nnc2-c2ccco2)cc1 | 100 | -30 | 13 | 130 | 1 | 0
c1ccc2nc(-c3nccs3)ccc2c1 | 131* | 12 | 39 | 94 | 1.2 | -38
COc1cc(NC(=S)NNC(=O)C(C)(C)O)cc(OC)c1 | 101 | 8 | -3 | 101 | 1.1 | -1
COCCOc1cc(NC(=O)CS(=O)(=O)CC(=O)N(C)C)c(Cl)cc1Cl | 104 | 5 | 21 | 100 | 1 | -7
CCCc1nc2sc3ccccc3c(=O)c2c(=O)n1Cc1ccco1 | 96 | -50 | 1 | 147* | 0.93 | 4
CN(C)c1ccc(C(=O)/C=C/c2ccc(Br)cc2)cc1 | 122 | -5 | 17 | 104 | 1.1 | -24
COc1ccc(Nc2nnc(SCC(=O)Nc3ccc4[nH]c(=O)[nH]c4c3)s2)cc1 | 94 | 12 | -9 | 94 | 1.1 | 4
Cc1nn(Cc2ccccc2)c(Cl)c1/C=C/C(=O)OCC(=O)N1CCCC1=O | 98 | -3 | 22 | 105 | 7* | 0
O=C(c1ccccc1)N1CCN(C(=S)NCc2ccco2)CC1 | 95 | 1 | 20 | 104 | 1.1 | 5
Cc1onc(C(=O)NCc2ccccn2)c1[N+](=O)[O-] | 99 | 3 | 2 | 100 | 1.1 | 0
Cc1cc(C)c(C#N)c(SCC(=O)Nc2ccccc2C)n1 | 97 | 5 | 10 | 97 | 1.4 | 4
COc1ccc(NC(=O)CSc2nc3c([nH]c4ccccc43)c(=O)n2C)cc1 | 87 | -28 | 7 | 135* | 0.9 | 14
O=C(CC1C(=O)NCCN1Cc1ccccc1C(F)(F)F)NCCc1ccccn1 (configuration not stated) | 98 | 10 | -14 | 96 | 1.1 | 2
Cc1ccc(-c2cc(-c3ccccc3Cl)[nH]n2)c(O)c1 | 102 | -18 | 171* | 118 | 9.8* | -3
CCN(CC)S(=O)(=O)c1cccc(NC(=O)CSc2nnc(N)s2)c1 | 97 | -2 | 3 | 103 | 1.1 | 2
O=C(COC(=O)c1ccccc1Cc1ccccc1)Nc1ccc(SC(F)F)cc1 | 132* | -14 | 93 | 112 | 1.2 | -35
CCOC(=O)C(=NCCOC)NNc1cc(Cl)ccc1Cl | 96 | 0 | -14 | 103 | 0.89 | 4
CN=CC1=C(O)c2ccccc2C1=O | 107 | 2 | -5 | 103 | 1.2 | -8
Cc1ccc(Nc2c(F)c(F)c(F)c(F)c2C(=O)O)cc1 | 98 | 2 | 17 | 103 | 0.97 | 4
COCCNC(=O)NC(=O)COC(=O)c1cc([N+](=O)[O-])ccc1Sc1nc(C)cs1 | 94 | 1 | -5 | 102 | 0.79 | 7
COc1ccc(S(=O)(=O)N2Cc3ccccc3CC2C(=O)Nc2ccc3c(c2)OCO3)cc1 (configuration not stated) | 106 | -8 | 21 | 110 | 1.2 | -7
Cc1cc(NC(=O)c2ccc(-c3ccc(F)c(Cl)c3)o2)no1 | 122 | 25 | 34 | 85 | 1.3 | -25
COc1ccc(OC)c(NC(=O)c2ccc(CSc3ncccn3)cc2)c1 | 97 | 16 | 20 | 89 | 0.82 | 1
